According to ChEMBL document CHEMBL4387708, “Enhancement of Benzothiazoles as Pteridine Reductase-1 Inhibitors for the Treatment of Trypanosomatidic Infections” (J Med Chem, 2019):
pIC50: −log10 of the molar value.

test system: not listed separately; experiment: Cytotoxicity against human U2OS cells assessed as reduction in cell number; type: cell-based; conditions: not given

SMILES | GI50 [µM]
Nc1nc2ccc(C(=O)N(CCO)Cc3ccccc3)cc2s1 | > 25
COC(=O)C1CCN(C(=O)c2ccc3nc(N)sc3c2)CC1 | > 25
CSc1ccc2nc(N)sc2c1 | > 25
Nc1nc2ccc(C(=O)NCCc3cccs3)cc2s1 | > 25

molecular target: Cytochrome P450 2C9 (Homo sapiens, UniProt P11712); experiment: Inhibition of human CYP2C9 expressed in baculovirus infected insect cells using beetle D-luciferin as substrate preincubated for 30 mins followed by NADPH addition and measured after 30 mins by CYP450-Glo assay; conditions: not given
Sequence (P11712 whole entry): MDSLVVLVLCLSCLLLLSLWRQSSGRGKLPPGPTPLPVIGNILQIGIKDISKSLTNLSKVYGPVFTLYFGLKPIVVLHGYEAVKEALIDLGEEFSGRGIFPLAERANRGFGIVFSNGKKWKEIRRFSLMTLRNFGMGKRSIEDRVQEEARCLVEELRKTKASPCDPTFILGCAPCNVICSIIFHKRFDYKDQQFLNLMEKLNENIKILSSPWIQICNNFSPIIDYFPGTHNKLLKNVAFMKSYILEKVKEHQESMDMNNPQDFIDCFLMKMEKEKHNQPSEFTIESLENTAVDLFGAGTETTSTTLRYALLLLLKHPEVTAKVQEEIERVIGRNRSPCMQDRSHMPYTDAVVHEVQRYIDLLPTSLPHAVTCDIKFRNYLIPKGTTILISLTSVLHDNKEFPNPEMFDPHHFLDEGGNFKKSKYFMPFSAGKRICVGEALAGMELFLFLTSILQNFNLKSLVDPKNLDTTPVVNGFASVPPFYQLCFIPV

pIC50 | SMILES
< 4.60 | Nc1nc2ccc(C(=O)N(CCO)Cc3ccccc3)cc2s1
< 4.60 | Nc1nc2ccc(C(=O)NCCc3cccs3)cc2s1

More lines, now with the values behind:

SMILES | pIC50
COC(=O)C1CCN(C(=O)c2ccc3nc(N)sc3c2)CC1 | 4.60 to 5.00
CSc1ccc2nc(N)sc2c1 | < 4.60

test system: Leishmania infantum; experiment: Growth inhibition of luciferase expressing Leishmania infantum axenic amastigotes infected in human THP1 cells at 10 uM measured after 72 hrs by steady-glo luminescence assay relative to control; type: organism-based; conditions: Leishmania infantum, THP-1, 72 h; read-out: GI

SMILES | inhibition at 10 µM [%]
Nc1nc2ccc(C(=O)N(CCO)Cc3ccccc3)cc2s1 | 20
COC(=O)C1CCN(C(=O)c2ccc3nc(N)sc3c2)CC1 | 8

same assay, conditions: leishmania infantum, 72 h, 10 µM

SMILES | growth inhibition (GI)
CSc1ccc2nc(N)sc2c1 | Non-Toxic
Nc1nc2ccc(C(=O)NCCc3cccs3)cc2s1 | Non-Toxic

molecular target: Cytochrome P450 2D6 (Homo sapiens, UniProt P10635); experiment: Inhibition of human CYP2D6 expressed in baculovirus infected insect cells using beetle D-luciferin as substrate preincubated for 30 mins followed by NADPH addition and measured after 30 mins by CYP450-Glo assay; conditions: not given
Sequence (P10635 whole entry): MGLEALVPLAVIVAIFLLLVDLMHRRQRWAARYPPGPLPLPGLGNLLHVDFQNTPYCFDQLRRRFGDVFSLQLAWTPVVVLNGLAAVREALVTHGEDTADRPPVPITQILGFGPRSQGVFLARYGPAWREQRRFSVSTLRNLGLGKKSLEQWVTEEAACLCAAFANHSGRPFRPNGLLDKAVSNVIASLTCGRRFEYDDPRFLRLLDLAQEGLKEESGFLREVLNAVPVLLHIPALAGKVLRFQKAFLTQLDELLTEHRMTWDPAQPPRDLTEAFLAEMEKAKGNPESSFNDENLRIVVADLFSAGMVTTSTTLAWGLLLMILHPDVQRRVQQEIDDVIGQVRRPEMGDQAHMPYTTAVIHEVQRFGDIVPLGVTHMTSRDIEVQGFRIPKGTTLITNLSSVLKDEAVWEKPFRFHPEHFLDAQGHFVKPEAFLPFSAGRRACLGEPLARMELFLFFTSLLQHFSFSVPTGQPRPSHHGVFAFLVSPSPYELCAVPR

pIC50 | SMILES
> 5.00 | Nc1nc2ccc(C(=O)N(CCO)Cc3ccccc3)cc2s1
> 5.00 | Nc1nc2ccc(C(=O)NCCc3cccs3)cc2s1

Continued, compound first:

SMILES | pIC50
N=C(N)c1ccc(OCCCCCOc2ccc(C(=N)N)cc2)cc1 [PENTAMIDINE] | 4.60 to 5.00
COC(=O)C1CCN(C(=O)c2ccc3nc(N)sc3c2)CC1 | 4.60 to 5.00
CSc1ccc2nc(N)sc2c1 | > 5.00

molecular target: not listed separately; experiment: Inhibition of N-terminal His-tagged Trypanosoma brucei pteridine reductase 1 using di-hydrobiopterine as substrate measured at 1 min interval for 50 mins in presence of NADPH; conditions: not given
Method in brief: (§1)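 Photometric PTR1 assay with NADPH and dihydrobiopterin substrate. H₄B formation is coupled non-enzymatically to cytochrome c reduction, read as signal increase at 550 nm.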

SMILES | pIC50
Nc1nc2ccc(C(=O)N(CCO)Cc3ccccc3)cc2s1 | 4.24
Nc1nc2ccc(C(=O)NCCc3cccs3)cc2s1 | 5.12

test system: not listed separately; experiment: Selectivity ratio of IC50 for Leishmania major pteridine reductase 1 to IC50 for N-terminal His-tagged Trypanosoma brucei pteridine reductase 1; conditions: not given

Ratio IC50 | SMILES
2 to 100 | Nc1nc2ccc(C(=O)N(CCO)Cc3ccccc3)cc2s1
2 to 100 | Nc1nc2ccc(C(=O)NCCc3cccs3)cc2s1

The remaining lines, values behind:

SMILES | Ratio IC50
COC(=O)C1CCN(C(=O)c2ccc3nc(N)sc3c2)CC1 | 2 to 100
CSc1ccc2nc(N)sc2c1 | 2 to 100

molecular target: T1, Pteridine reductase 1 (Leishmania major) (UniProt Q01782); experiment: Inhibition of Leishmania major pteridine reductase 1 at 50 uM using di-hydrobiopterine as substrate in presence of NADPH relative to control; conditions: not given; method in brief: as §1
T1 sequence (whole entry): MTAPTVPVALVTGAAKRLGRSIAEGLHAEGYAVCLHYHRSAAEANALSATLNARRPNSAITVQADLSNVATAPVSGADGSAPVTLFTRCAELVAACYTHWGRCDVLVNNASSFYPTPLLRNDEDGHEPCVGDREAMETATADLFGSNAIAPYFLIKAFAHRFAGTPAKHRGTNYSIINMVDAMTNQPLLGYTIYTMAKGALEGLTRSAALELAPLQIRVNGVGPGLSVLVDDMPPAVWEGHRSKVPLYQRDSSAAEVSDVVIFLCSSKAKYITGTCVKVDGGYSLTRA

inhibition [%] | SMILES
24.1 | Nc1nc2ccc(C(=O)N(CCO)Cc3ccccc3)cc2s1
18.3 | Nc1nc2ccc(C(=O)NCCc3cccs3)cc2s1

Second part, the compound before the results:

SMILES | inhibition [%]
COC(=O)C1CCN(C(=O)c2ccc3nc(N)sc3c2)CC1 | 23.3
CSc1ccc2nc(N)sc2c1 | 26.9

test system: not listed separately; experiment: Cytotoxicity against human A549 cells after 48 hrs by Celltiter-glo assay; type: cell-based; conditions: not given

SMILES | GI50 at 48 h [µM]
N=C(N)c1ccc(OCCCCCOc2ccc(C(=N)N)cc2)cc1 [PENTAMIDINE] | > 25
Nc1nc2ccc(C(=O)N(CCO)Cc3ccccc3)cc2s1 | > 25
COC(=O)C1CCN(C(=O)c2ccc3nc(N)sc3c2)CC1 | > 25
CSc1ccc2nc(N)sc2c1 | > 25
Nc1nc2ccc(C(=O)NCCc3cccs3)cc2s1 | > 25

test system: not listed separately; experiment: Cytotoxicity against human THP1 cells after 72 hrs by MTT assay; type: cell-based, THP-1; conditions: read-out: NOAEL

SMILES | MNTC at 72 h [µM]
N=C(N)c1ccc(OCCCCCOc2ccc(C(=N)N)cc2)cc1 [PENTAMIDINE] | > 25
Nc1nc2ccc(C(=O)N(CCO)Cc3ccccc3)cc2s1 | > 25
COC(=O)C1CCN(C(=O)c2ccc3nc(N)sc3c2)CC1 | > 25
CSc1ccc2nc(N)sc2c1 | > 25
Nc1nc2ccc(C(=O)NCCc3cccs3)cc2s1 | > 25

molecular target: Voltage-gated inwardly rectifying potassium channel KCNH2 (Homo sapiens, UniProt Q12809); experiment: Displacement of Tracer Red from human ERG by fluorescence polarization assay; conditions: not given
Sequence (Q12809 whole entry): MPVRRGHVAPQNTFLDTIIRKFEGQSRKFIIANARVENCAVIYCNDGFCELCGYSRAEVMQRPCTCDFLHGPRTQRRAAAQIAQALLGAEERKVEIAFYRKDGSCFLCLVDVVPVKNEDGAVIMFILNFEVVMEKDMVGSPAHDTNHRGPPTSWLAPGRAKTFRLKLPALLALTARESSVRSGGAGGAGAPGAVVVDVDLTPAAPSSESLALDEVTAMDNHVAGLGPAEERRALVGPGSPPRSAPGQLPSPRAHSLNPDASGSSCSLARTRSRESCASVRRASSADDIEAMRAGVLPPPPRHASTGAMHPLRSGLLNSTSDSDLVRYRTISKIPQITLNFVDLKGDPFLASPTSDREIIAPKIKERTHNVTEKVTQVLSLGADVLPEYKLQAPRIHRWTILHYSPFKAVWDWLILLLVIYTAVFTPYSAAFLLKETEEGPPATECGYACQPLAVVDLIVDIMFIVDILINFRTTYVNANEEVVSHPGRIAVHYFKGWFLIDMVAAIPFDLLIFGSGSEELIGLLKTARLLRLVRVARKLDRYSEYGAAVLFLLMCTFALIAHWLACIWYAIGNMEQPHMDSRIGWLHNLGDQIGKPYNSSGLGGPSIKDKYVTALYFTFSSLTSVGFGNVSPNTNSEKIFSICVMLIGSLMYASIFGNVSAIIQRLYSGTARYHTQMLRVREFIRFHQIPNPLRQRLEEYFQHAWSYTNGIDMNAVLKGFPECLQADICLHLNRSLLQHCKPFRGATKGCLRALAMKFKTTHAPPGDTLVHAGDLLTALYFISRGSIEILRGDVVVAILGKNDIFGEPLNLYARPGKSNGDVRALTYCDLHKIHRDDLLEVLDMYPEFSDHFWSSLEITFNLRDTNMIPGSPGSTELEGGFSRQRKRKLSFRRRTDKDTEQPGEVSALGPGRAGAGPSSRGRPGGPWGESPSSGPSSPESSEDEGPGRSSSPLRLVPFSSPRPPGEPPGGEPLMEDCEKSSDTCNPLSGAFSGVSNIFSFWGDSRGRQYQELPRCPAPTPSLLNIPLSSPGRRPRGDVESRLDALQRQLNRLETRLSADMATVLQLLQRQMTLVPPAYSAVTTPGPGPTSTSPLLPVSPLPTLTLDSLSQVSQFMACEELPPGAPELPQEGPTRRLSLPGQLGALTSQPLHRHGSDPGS

SMILES | pIC50
Nc1nc2ccc(C(=O)N(CCO)Cc3ccccc3)cc2s1 | < 4.60
COC(=O)C1CCN(C(=O)c2ccc3nc(N)sc3c2)CC1 | < 4.60
CSc1ccc2nc(N)sc2c1 | > 5.00
Nc1nc2ccc(C(=O)NCCc3cccs3)cc2s1 | > 5.00

test system: Trypanosoma brucei; experiment: Inhibition of N-terminal His-tagged Trypanosoma brucei pteridine reductase 1 at 50 uM using di-hydrobiopterine as substrate measured at 1 min interval for 50 mins in presence of NADPH relative to control; conditions: not given; method in brief: as §1

inhibition [%] | SMILES
> 60 | Nc1nc2ccc(C(=O)N(CCO)Cc3ccccc3)cc2s1
> 60 | Nc1nc2ccc(C(=O)NCCc3cccs3)cc2s1

More lines, now with the values behind:

SMILES | inhibition [%]
COC(=O)C1CCN(C(=O)c2ccc3nc(N)sc3c2)CC1 | 36.4
CSc1ccc2nc(N)sc2c1 | 16.7

test system: Trypanosoma cruzi; experiment: Growth inhibition of trypomastigote form of Trypanosoma cruzi Y infected in human U2OS cells at 50 uM measured after 72 hrs by DRAQ5 DNA dye based confocal microscopic analysis relative to control; type: organism-based; conditions: Trypanosoma cruzi, Y, U2OS, read-out: GI

SMILES | inhibition at 50 µM [%]
COC(=O)C1CCN(C(=O)c2ccc3nc(N)sc3c2)CC1 | 64.2
CSc1ccc2nc(N)sc2c1 | 22.5
Nc1nc2ccc(C(=O)NCCc3cccs3)cc2s1 | 29.8

same assay, conditions: trypanosoma cruzi, 50 µM

SMILES | growth inhibition (GI)
Nc1nc2ccc(C(=O)N(CCO)Cc3ccccc3)cc2s1 | Non-Toxic

molecular target: Cytochrome P450 3A4 (Homo sapiens, UniProt P08684); experiment: Inhibition of human CYP3A4 expressed in baculovirus infected insect cells using beetle D-luciferin as substrate preincubated for 30 mins followed by NADPH addition and measured after 30 mins by CYP450-Glo assay; conditions: not given
Sequence (P08684 whole entry): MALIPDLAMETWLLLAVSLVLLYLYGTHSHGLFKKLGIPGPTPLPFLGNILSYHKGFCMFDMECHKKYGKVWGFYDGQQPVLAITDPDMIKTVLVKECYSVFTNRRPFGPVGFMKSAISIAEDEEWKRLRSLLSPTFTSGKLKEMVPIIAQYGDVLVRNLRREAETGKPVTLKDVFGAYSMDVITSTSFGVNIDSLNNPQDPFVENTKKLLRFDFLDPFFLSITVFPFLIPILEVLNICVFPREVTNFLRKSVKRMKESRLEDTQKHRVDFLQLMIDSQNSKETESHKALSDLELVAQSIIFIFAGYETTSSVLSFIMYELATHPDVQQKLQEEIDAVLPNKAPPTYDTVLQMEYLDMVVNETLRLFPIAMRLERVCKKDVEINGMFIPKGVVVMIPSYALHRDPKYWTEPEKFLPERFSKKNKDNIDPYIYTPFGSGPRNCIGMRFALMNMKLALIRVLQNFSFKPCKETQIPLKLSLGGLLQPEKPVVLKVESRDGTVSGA

pIC50 | SMILES
4.60 to 5.00 | Nc1nc2ccc(C(=O)N(CCO)Cc3ccccc3)cc2s1
< 4.60 | Nc1nc2ccc(C(=O)NCCc3cccs3)cc2s1

More lines, now with the values behind:

SMILES | pIC50
COC(=O)C1CCN(C(=O)c2ccc3nc(N)sc3c2)CC1 | 4.60 to 5.00
CSc1ccc2nc(N)sc2c1 | < 4.60

molecular target: T2, Cytochrome P450 1A2 (Homo sapiens, UniProt P05177); experiment: Inhibition of human CYP1A2 expressed in baculovirus infected insect cells using beetle D-luciferin as substrate preincubated for 30 mins followed by NADPH addition and measured after 30 mins by CYP450-Glo assay; conditions: not given
T2 sequence (P05177 whole entry): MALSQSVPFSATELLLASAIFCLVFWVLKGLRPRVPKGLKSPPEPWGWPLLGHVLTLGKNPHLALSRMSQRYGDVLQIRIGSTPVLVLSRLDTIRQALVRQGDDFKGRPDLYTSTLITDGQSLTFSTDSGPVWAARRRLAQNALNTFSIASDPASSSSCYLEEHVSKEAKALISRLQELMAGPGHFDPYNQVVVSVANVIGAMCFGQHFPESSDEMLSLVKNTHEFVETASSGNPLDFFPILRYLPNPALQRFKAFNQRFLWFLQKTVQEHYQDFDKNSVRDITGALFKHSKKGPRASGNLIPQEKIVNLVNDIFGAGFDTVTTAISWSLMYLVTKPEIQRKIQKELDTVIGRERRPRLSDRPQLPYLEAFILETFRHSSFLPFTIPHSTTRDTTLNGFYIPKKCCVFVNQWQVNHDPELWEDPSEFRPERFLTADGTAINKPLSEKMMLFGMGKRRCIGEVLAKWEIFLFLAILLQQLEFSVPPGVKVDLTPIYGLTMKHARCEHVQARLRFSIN

pIC50 | SMILES
< 4.60 | Nc1nc2ccc(C(=O)N(CCO)Cc3ccccc3)cc2s1
4.60 to 5.00 | Nc1nc2ccc(C(=O)NCCc3cccs3)cc2s1

More lines, now with the values behind:

SMILES | pIC50
N=C(N)c1ccc(OCCCCCOc2ccc(C(=N)N)cc2)cc1 [PENTAMIDINE] | < 4.60
COC(=O)C1CCN(C(=O)c2ccc3nc(N)sc3c2)CC1 | 4.60 to 5.00
CSc1ccc2nc(N)sc2c1 | > 5.00

molecular target: Cytochrome P450 2C19 (Homo sapiens, UniProt P33261); experiment: Inhibition of human CYP2C19 expressed in baculovirus infected insect cells using beetle D-luciferin as substrate preincubated for 30 mins followed by NADPH addition and measured after 30 mins by CYP450-Glo assay; conditions: not given
Sequence (P33261 whole entry): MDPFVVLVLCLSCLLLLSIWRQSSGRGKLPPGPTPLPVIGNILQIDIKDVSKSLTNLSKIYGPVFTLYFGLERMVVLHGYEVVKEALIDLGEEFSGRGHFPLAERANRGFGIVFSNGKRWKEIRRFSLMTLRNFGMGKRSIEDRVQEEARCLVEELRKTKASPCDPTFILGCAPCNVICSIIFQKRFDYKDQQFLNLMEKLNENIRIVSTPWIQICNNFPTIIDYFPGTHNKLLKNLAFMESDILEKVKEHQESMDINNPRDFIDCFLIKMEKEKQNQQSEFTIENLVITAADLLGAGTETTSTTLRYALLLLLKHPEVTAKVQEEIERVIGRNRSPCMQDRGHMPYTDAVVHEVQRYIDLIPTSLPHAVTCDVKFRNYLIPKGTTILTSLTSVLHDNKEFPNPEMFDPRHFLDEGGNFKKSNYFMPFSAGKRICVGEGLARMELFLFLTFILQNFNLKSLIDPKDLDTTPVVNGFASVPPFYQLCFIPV

pIC50 | SMILES
< 4.60 | Nc1nc2ccc(C(=O)N(CCO)Cc3ccccc3)cc2s1
< 4.60 | Nc1nc2ccc(C(=O)NCCc3cccs3)cc2s1

More lines, now with the values behind:

SMILES | pIC50
N=C(N)c1ccc(OCCCCCOc2ccc(C(=N)N)cc2)cc1 [PENTAMIDINE] | < 4.60
COC(=O)C1CCN(C(=O)c2ccc3nc(N)sc3c2)CC1 | < 4.60
CSc1ccc2nc(N)sc2c1 | > 5.00

test system: Trypanosoma brucei; experiment: Growth inhibition of Trypanosoma brucei bloodstream forms at 10 uM measured after 72 hrs by resazurin-based fluorescence assay relative to control; type: organism-based; conditions: Trypanosoma brucei, read-out: GI

SMILES | inhibition at 10 µM [%]
Nc1nc2ccc(C(=O)N(CCO)Cc3ccccc3)cc2s1 | 8
COC(=O)C1CCN(C(=O)c2ccc3nc(N)sc3c2)CC1 | 19
CSc1ccc2nc(N)sc2c1 | 12
Nc1nc2ccc(C(=O)NCCc3cccs3)cc2s1 | 17

test system: not listed separately; experiment: Mitochondrial toxicity in human 786-O cells measured after 6 hrs by MitoTracker Red chloromethyl-X-rosamine based assay; type: cell-based, 786-0; conditions: not given

SMILES | IC50 at 6 h [µM]
N=C(N)c1ccc(OCCCCCOc2ccc(C(=N)N)cc2)cc1 [PENTAMIDINE] | > 25
Nc1nc2ccc(C(=O)N(CCO)Cc3ccccc3)cc2s1 | > 25
COC(=O)C1CCN(C(=O)c2ccc3nc(N)sc3c2)CC1 | > 25
CSc1ccc2nc(N)sc2c1 | < 10
Nc1nc2ccc(C(=O)NCCc3cccs3)cc2s1 | > 25
